# Most compounds without a hit are left out; they make up all but 3.5% or so of the library.
# RGS4 block = human RGS4 inhibition. P49798. HEK293 M3R/RGS4 inducible, Fluo-4 calcium flux; active compounds read high; triggered by carbachol at its EC20. B-score at 10 µM. 310,000 tested, 0.45% active;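 active = B-score, a plate-corrected calcium signal, over three deviations above library mean, with baseline fluorescence within five deviations of library mean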;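 also: RGS4 expression induced by doxycycline in cells with stable M3 receptor; B-score is computed from the integrated fluorescence ratio over baseline after carbachol; higher B-score means a larger calcium signal and so more RGS4 inhibition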
# Target sequence (P49798 whole entry, looked up): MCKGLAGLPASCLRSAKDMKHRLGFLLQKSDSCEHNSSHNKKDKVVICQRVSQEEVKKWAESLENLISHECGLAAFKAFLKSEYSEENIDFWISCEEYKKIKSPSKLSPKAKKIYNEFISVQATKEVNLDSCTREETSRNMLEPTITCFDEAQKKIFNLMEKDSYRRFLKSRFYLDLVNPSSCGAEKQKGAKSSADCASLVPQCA
# MrgX1 agonist = agonists of human MrgX1 receptor. MrgX1-HEK293 cells, Fluo-4 calcium fluorescence, agonist mode; active compounds read high. Q96LB2. 310,000 tested, 0.44% active. AID 588627. B-score at 10 µM;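 active = calcium response B-score plate-corrected fluorescence ratio at least 3 library SD, with starting fluorescence B-score inside 5 SD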
# Target sequence (Q96LB2 whole entry, looked up): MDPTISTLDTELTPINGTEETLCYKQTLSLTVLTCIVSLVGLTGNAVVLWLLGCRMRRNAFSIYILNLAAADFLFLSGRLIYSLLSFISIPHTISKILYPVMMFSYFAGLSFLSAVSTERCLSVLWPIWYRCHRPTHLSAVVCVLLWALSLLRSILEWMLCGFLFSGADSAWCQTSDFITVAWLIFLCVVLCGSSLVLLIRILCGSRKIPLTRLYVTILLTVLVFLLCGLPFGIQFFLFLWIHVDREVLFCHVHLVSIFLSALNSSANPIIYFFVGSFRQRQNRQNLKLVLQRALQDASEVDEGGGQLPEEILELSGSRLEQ
#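 Material – MrgX1-expressing HEK293 cells · Input – 15,000 cells seeded per well · Dosing – compound as first of three additions · Times – overnight seeding, then 1 h dark dye loading · Measured by – kinetic Fluo-4 NW fluorescence of intracellular calcium · Read-out – B-scored fluorescence response ratio · Benchmarks – positive and negative control wells on each plate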
# MrgX1 allo act = human MrgX1 positive allosteric modulation, primary screen; Q96LB2; MrgX1-HEK293, Fluo-4 calcium flux, FDSS; active compounds read high; B-score at 10 µM; 310,000 tested, 0.63% active; AID 588675;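 active = plate-corrected calcium response at least 3 library SD above typical, normal starting fluorescence, not activating the receptor alone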;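 also: compound read alongside a low EC10 to EC30 dose of BAM8-22 agonist; peak minus trough fluorescence over baseline measured at the second addition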
# MrgX1 antag = blocks BAM8-22 activation of human MrgX1 receptor | Q96LB2 | MRGX1-HEK293 calcium flux, Fluo-4, BAM8-22 antagonism; active compounds read low | B-score at 10 µM | 310,000 tested, 1.3% active | AID 588676;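 active = calcium-response B-score plate-corrected more than 3 library SD below zero, starting fluorescence within 5 deviations, no agonist response on first addition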;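 also: peak minus trough fluorescence over baseline after final BAM8-22 challenge near maximal dose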
# RGS4 pot = RGS4 potentiation or activation; HEK293 M3R/inducible RGS4, carbachol calcium flux Fluo4; active compounds read low; B-score at 10 µM; 310,000 tested, 0.92% active;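 active = B-score of the integrated calcium signal more than 4 SD below the library mean, with starting fluorescence not abnormally high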;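 also: negative B-score means reduced calcium response which marks RGS4 activation or potentiation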
#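 test system = M3R-expressing HEK293 line, RGS4 induced by doxycycline | probe or stimulus = carbachol at ECmax as muscarinic agonist stimulus | timing = dye loading 30 min 37 °C, buffer rest 30 min RT | signal = calcium dye Fluo4 fluorescence | evaluation = B score from integrated fluorescence ratio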
# MrgX1 antag conf = reconfirmed antagonist of human MrgX1 receptor signaling | shares compounds with MrgX1 antag | MrgX1-HEK293, BAM8-22 calcium flux, Fluo-4; active compounds read low | remaining BAM8-22 calcium response % of control (active compounds read low), % at 10 µM | 2,300 tested, 19% active | AID 602420;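 active = remaining agonist calcium response no higher than 100% minus 3 SD of agonist-only control wells, with starting fluorescence near control levels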;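 also: agonist BAM8-22 given at a near maximal EC90 to ECmax level; peak minus minimum fluorescence divided by baseline after agonist addition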
# HEK293 Ca flux = activity in parental HEK293 cells lacking MrgX1. shares compounds with MrgX1 antag. Fluo-4 calcium fluorescence, FDSS. fluorescence ratio F(max-min)/F0 at 10 µM. 4,000 tested, 2% active. AID 624111;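 active = duplicate-averaged calcium fluorescence ratio at least three times the standard deviation of buffer wells, a nonspecific response in parental cells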
# HEK293 Ca counter = activity in parental HEK293 cells without MrgX1. shares compounds with MrgX1 antag. parental HEK293 calcium flux, Fluo-4 fluorescence ratio; active compounds read high. fluorescence ratio F(max-min)/F0 at 10 µM. 4,000 tested, 0.4% active;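 active = calcium fluorescence ratio, averaged over duplicates, at least 3 SD of the buffer-well ratio, meaning a nonspecific response in receptor-free cells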;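 also: untransfected parental HEK293 lacking MrgX1 used as counterscreen for MrgX1 allosteric activators; fluorescence change taken during the second addition on a kinetic imager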
# HEK293 Ca cntr2 = activity in parental HEK293 cells lacking MrgX1 receptor; shares compounds with MrgX1 antag; Fluo-4 calcium fluorescence (FDSS); active compounds read high; fluorescence ratio F(max-min)/F0 at 10 µM; 4,000 tested, 8.7% active;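 active = calcium fluorescence ratio at least three times the spread of buffer wells, meaning a non-specific response in parental cells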
# An asterisk follows results filed as active; i = inactive; . = not tested or not shown.
SMILES,RGS4 block,MrgX1 agonist,MrgX1 allo act,MrgX1 antag,RGS4 pot,MrgX1 antag conf,HEK293 Ca flux,HEK293 Ca counter,HEK293 Ca cntr2
COc1ccc(OC)c(S(=O)(=O)Nc2ccc3c(c2)C(=O)OC3)c1,i,i,i,i,i,.,.,.,.
COc1ccc(-c2nc(/C=C3\C(C)=Nc4ccccc43)c(O)o2)cc1,i,i,i,-4.8*,i,59%*,i,i,i
S=C(NCc1cccs1)Nc1cccc(Cl)c1,i,i,i,-5.1*,i,i,i,i,i
Cn1c(-c2ccc(CN3CCCCC3)o2)nc2ccccc21,i,i,i,-5.3*,i,i,i,i,i
COc1ccc(NC(=O)C/C(C)=N/NC(=O)COc2ccc(OC)cc2)cc1,i,i,i,i,i,.,.,.,.
CCN(CC)S(=O)(=O)c1ccc(Cl)c(OC)c1,i,i,i,i,i,.,.,.,.
CCOC(=O)C1(C)/C(=N/Nc2cccc(Cl)c2)C(=O)C(=O)N1c1ccccc1 (stereo not drawn),i,i,i,i,i,.,.,.,.
CCCc1cc(C(=O)NNC(=S)NC(C)c2ccccc2)cs1 (stereo not drawn),i,i,i,i,i,.,.,.,.
CCOC(=O)c1c(C)nc2sc3c(=O)n(-c4ccc(C(C)=O)cc4)cnc3c2c1-c1ccc(Cl)cc1,i,i,i,i,i,.,.,.,.
Cc1cc2cc3c(cc2nc1SCC(=O)N1CCCC1)OCCO3,i,.,.,.,i,.,.,.,.
Cc1cccc(NS(=O)(=O)c2cc(C(=O)OCC(=O)Nc3cc(C)on3)ccc2C)c1,i,i,i,-5*,i,i,i,i,i
COc1ccc(SCCC(=O)NCc2ccncc2)cc1,i,i,i,i,i,.,.,.,.
O=C(O)Cn1cc(/C=C/[N+](=O)[O-])c2ccccc21,i,i,i,i,i,.,.,.,.
COc1ccc(CN2C(=O)c3cccnc3C2=O)cc1S(=O)(=O)N(C)Cc1ccco1,i,i,i,i,i,.,.,.,.
COc1ccc(CNC(=O)C2CCCN2S(=O)(=O)c2ccc(Cl)cc2)cc1 (stereo not drawn),i,i,i,-5.5*,i,84%*,i,i,i
Cc1ccc(N2C(=O)c3ccccc3NC2C(C)Cc2ccc3c(c2)OCO3)cc1 (stereo not drawn),i,i,i,-5.1*,i,i,i,i,i
CCOC(=O)N1CCC(NC(=O)CS(=O)(=O)Cc2nc(-c3ccccc3C)oc2C)CC1,i,i,i,-5.3*,i,i,i,i,i
Cc1ccc(CN2CCCNC2=O)cc1,i,i,i,-4.9*,i,i,i,i,i
N/C(=N\OC(=O)CCCc1ccccc1)c1ccc(Br)cc1,i,i,i,i,i,.,.,.,.
COC(=O)/C(=C\Nc1ccccc1N)c1ncc(C(F)(F)F)cc1Cl,i,i,i,-4.5*,i,i,i,i,i
CSc1ccccc1NC(=O)c1ccoc1C,i,i,i,i,i,.,.,.,.
CC(=O)c1ccc(NC(=O)NC2CCCCCCC2)cc1,i,i,i,i,i,.,.,.,.
COCCn1c(=S)[nH]c2cc(C(=O)N(CCO)Cc3ccccc3)ccc2c1=O,i,i,i,i,i,.,.,.,.
COCCOC(=O)c1c(C)oc2ccc(NS(=O)(=O)c3ccc(C)cc3)cc12,i,i,i,i,i,.,.,.,.
COc1ccccc1NS(=O)(=O)c1cc(NC(=O)c2ccc(Cl)nc2)ccc1Cl,i,i,i,-14*,i,54%*,i,i,i
SMILES,RGS4 block,MrgX1 agonist,MrgX1 allo act,MrgX1 antag,RGS4 pot,MrgX1 antag conf,HEK293 Ca flux,HEK293 Ca counter,HEK293 Ca cntr2
Cc1sc(NC(=O)Nc2ccccc2)c(C(N)=O)c1C,i,i,i,i,i,.,.,.,.
O=c1c2ccccc2n2c(-c3ccc(F)cc3)nnc2n1Cc1ccccc1,i,i,i,i,i,.,.,.,.
Cc1ccc(S(=O)(=O)C2(C(=O)NC3CCCC3)CC2)cc1,i,i,i,i,i,.,.,.,.
S=C(Nc1ccc(Cl)cc1)Nc1cccc2cnccc12,i,i,i,-5.2*,i,i,i,i,i
COCCN1C(=O)/C(=C/c2ccc(N3CCCC3)cc2)SC1=S,i,i,i,-12*,i,i,i,i,i
Cc1ccc(Cn2nnc(C(=O)Nc3cc(C)ccc3C)c2N)cc1,i,i,i,-4.6*,i,i,i,i,i
Cc1nnc(N2C(=O)c3cccc4c([N+](=O)[O-])ccc(c34)C2=O)s1,i,i,i,i,i,.,.,.,.
COC(=O)CCSCC(=O)Nc1nnc(C)s1,i,i,i,i,i,.,.,.,.
O=S(=O)(c1ccccc1)N1CCN(Cc2cccc(Cl)c2)CC1,.,i,i,-6.9*,.,i,i,i,i
CC(=O)c1ccc(N2CCN(C(=O)c3n[nH]c4ccccc34)CC2)cc1,i,i,i,i,i,.,.,.,.
Cc1nn(C)c(C(=O)N/N=C/c2ccc(-c3ccccc3)cc2)c1Cl,i,i,i,-10*,i,i,i,i,i
CCn1ncc(Br)c1C(=O)Nc1cc(C(=O)OC)ccc1C(=O)OC,i,i,i,i,i,.,.,.,.
COCCn1ccc2c(OCC(=O)Nc3ccccc3OC)cccc2c1=O,i,i,i,i,i,.,.,.,.
Cc1cccc(N2CCN(C(=O)c3ccc(N4CCCC4=O)cc3)CC2C)c1 (stereo not drawn),i,i,i,-4.9*,i,i,i,i,i
CC1=C(C(=O)Nc2ccccc2)C(c2ccco2)C(C#N)=C(SCC(=O)OC(C)C)N1 (stereo not drawn),i,i,i,-11*,i,i,i,i,i
Cc1ccc(-c2nc3ncccn3c2Nc2ccc3c(c2)OCO3)o1,i,i,i,-5.4*,i,i,i,i,i
CC(C)Cn1nc(C(=O)OCC(=O)NCC(F)(F)F)c2ccccc2c1=O,i,i,i,i,i,.,.,.,.

# Compound activity (PubChem BioAssay)
